The values below come from ChEMBL document CHEMBL1134015 (Bioorg Med Chem Lett, 2001).

The target in experiment [1] is GABA-A receptor; anion channel. As to the kind of experiment: Inhibition of [35S]TBPS binding to Gamma-aminobutyric acid A receptor of rat brain membranes. The class given is cell membranes, Membrane.
Experiment [2] concerns Mus musculus. As to the kind of experiment: In vivo anaesthetic activity after intravenous administration in MF-1 mice was determined by loss of righting reflex using probit analysis; Convulsant. The class given is functional, organism-based.
The test system of experiment [3] is Mus musculus. Briefly: In vivo anaesthetic activity after intravenous administration in MF-1 mice was determined by loss of righting reflex using probit analysis. The class given is functional.
The species entered for experiment [4] is Rattus norvegicus. As to the kind of experiment: Maximum BSR reached in male Wistar rats. In kind it is functional.
The species named for experiment [5] is Rattus norvegicus. Briefly: Time required to gain the righting reflex in male Wistar rats. In kind it is functional, organism-based.
For experiment [6], the species on record is Rattus norvegicus. As to the kind of experiment: Time taken to reach the maximum BSR in male Wistar rats. The class given is functional.
Experiment [7] is filed under the species Rattus norvegicus. Briefly: Time taken for 50% decrease in the BSR in male Wistar rats. In kind it is functional.
For experiment [8], the species on record is Rattus norvegicus. Briefly: Time to the first 0.25 s burst suppression epoch(onset of anaesthesa) in male Wistar rats. The class given is functional.
The species entered for experiment [9] is Rattus norvegicus. Briefly: Burst suppression ratio (BSR) profile in male Wistar rats. The class given is functional. A digest of the protocol:
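Male Wistar rats (218–420 g), with extradural electrodes implanted and at least 7 days recovery, lightly hand-restrained. IV injection over 10 s into a tail vein by computer-controlled infusion pump. […] BSR extracted from EEG. Read-outs: onset (first 0.25 s burst-suppression epoch), time to max BSR, time to 50% BSR decrease, time to regain righting reflex. Mean and SEM.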

Experiment [10] concerns GABA-A receptor; anion channel. As to the kind of experiment: Inhibition of [35S]TBPS binding to Gamma-aminobutyric acid A (GABA-A) receptor of rat whole brain membranes (inactive). The class given is cell membranes. A digest of the protocol:
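Rat whole-brain membranes. Inhibition of [35S]TBPS radioligand binding at the GABA-A receptor. […] Means of three experiments.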

One may read the IC50 as the concentration that gives 50% inhibition. A lower IC50 goes with higher potency. In the case of `CC(C)c1cc(CN2CCOCC2)cc(C(C)C)c1`, the IC50 in [1] is greater than 30 µM. Besides, the HD50 result with Mus musculus [2] is recorded as “Convulsant”.
With `CC(C)c1cccc(C(C)C)c1O` [PROPOFOL], the HD50 in the experiment on Mus musculus [3] turned out to be 68 µM/kg. Also, in the experiment listed under Rattus norvegicus [4], the “Max BSR” value came to 55%. In addition, the Recovery time in the experiment filed under Rattus norvegicus [5] turned out to be 5.2 min. Further, in the experiment listed under Rattus norvegicus [6], the “Time to max. BSR” value turned out to be 30 s. Also, the Offset time in the experiment listed under Rattus norvegicus [7] is 1.4 min. The same molecule showed an Onset time in the experiment listed under Rattus norvegicus [8] of 13.2 s.
Consider `CC(C)c1cc(CN2CCOCC2)cc(C(C)C)c1N`, for which the IC50 in [1] was greater than 100 µM. The same molecule had an HD50 in the experiment on Mus musculus [3] of 36.5 µM/kg.
`CC(C)c1cc(C(=O)CN2CCSCC2)cc(C(C)C)c1O` had an IC50 in experiment [1] greater than 10 µM. The same molecule returned an HD50 in the experiment on Mus musculus [3] of 68.5 µM/kg.
In experiment [1], `CC(C)c1cc(CN2CCSCC2)cc(C(C)C)c1O` came in with an IC50 of 27.6 µM. The HD50 with Mus musculus [3] was determined as 25.5 µM/kg.
In turn, `CC(C)c1cc(CN(C)Cc2ccccc2)cc(C(C)C)c1O` registered an IC50 in experiment [1] greater than 10 µM. Also, the HD50 in the experiment on Mus musculus [3] was 25.1 µM/kg.
On the same counts, the results for `CC(=O)N1CCN(Cc2cc(C(C)C)c(O)c(C(C)C)c2)CC1` are greater than 100 µM and 38.8 µM/kg.
`CC(C)c1cc(CN2CCOCC2)cc(C(C)C)c1O` returned an IC50 in experiment [1] greater than 100 µM. The molecule further registered an HD50 in the experiment on Mus musculus [3] of 32 µM/kg. Also, in the experiment listed under Rattus norvegicus [9], the BSR was 51 µM/kg. Also, the “Max BSR” value in the experiment listed under Rattus norvegicus [4] was determined as 54.9%. Besides, the Recovery time in the experiment listed under Rattus norvegicus [5] amounted to 3.8 min. In addition, in the experiment listed under Rattus norvegicus [6], the “Time to max. BSR” value is reported as 40 s. Further, in the experiment listed under Rattus norvegicus [7], the Offset time was 1.7 min. The molecule also returned an Onset time in the experiment filed under Rattus norvegicus [8] of 16.2 s.
On to `CC(C)c1cc(CN2CCSCC2)cc(C(C)C)c1N`, for which the IC50 in experiment [1] was greater than 100 µM. The HD50 in the experiment with Mus musculus [3] was found to be 22.9 µM/kg.
For `CC(C)c1cc(CN2CCOCC2)cc(C(C)C)c1N(C)C`, in that order: greater than 30 µM and 83 µM/kg.
Consider `CC(C)c1cc(CCN2CCOCC2)cc(C(C)C)c1O`, for which the 50% inhibitory concentration (IC50) in experiment [1] was greater than 100 µM. Also, in the experiment with Mus musculus [3], the HD50 worked out at 35.8 µM/kg.
In experiment [1], `CC(=O)Nc1c(C(C)C)cc(CN2CCOCC2)cc1C(C)C` yielded an IC50 greater than 10 µM. In the experiment with Mus musculus [3], this molecule showed an HD50 greater than 282 µM/kg.
Take `CNc1c(C(C)C)cc(CN2CCOCC2)cc1C(C)C`: the IC50 in [1] was greater than 100 µM. In addition, in the experiment on Mus musculus [3], the HD50 was found to be 51 µM/kg.
On to `CCOC(=O)C1CCN(Cc2cc(C(C)C)c(O)c(C(C)C)c2)CC1`, for which the IC50 in experiment [1] came out at 31 µM. Further, the HD50 in the experiment with Mus musculus [3] was found to be 19 µM/kg.
Consider `CCOC(=O)C1CCN(Cc2cc(C(C)C)c(N)c(C(C)C)c2)CC1`, for which, in [10], the IC50 entry was “Not Active”. Besides, the HD50 in the experiment on Mus musculus [3] amounted to 14.4 µM/kg.
